From ChEMBL document CHEMBL4725347, “Discovery of a Monoiodo Aza-BODIPY Near-Infrared Photosensitizer: in vitro and in vivo Evaluation for Photodynamic Therapy” (J Med Chem, 2020)
Activity calls are given as the source filed them. The calls are words filed in the database; no cut-off is given here.

Columns and labels:
[1] = Drug uptake in lysosomes of human HeLa cells at 5 uM incubated for 2 hrs under dark condition by Lyso tracker green dye based laser confocal microscopic analysis; format: ADME, subcellular, Lysosome
Summary of the method: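 HeLa cells adhered overnight on glass-bottom dishes and were loaded with 5 μM compound in the dark for 2 h. After PBS washes, cells were stained with Mito-Tracker Green FM 250 nM for 30 min, Lyso-Tracker Green 160 nM for 30 min, or ER-Tracker Green 2 μM for 45 min. Confocal imaging: trackers excited at 488 nm, collected 500–560 nm; compound excited at 633 nm, collected 650–740 nm.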

[2] = Photostability of the compound in PBS containing 1% Cremophor EL/1,2-propanediol (10:3, v:v) system assessed as compound degradation irradiated with 90 mW/cm2 light; format: physicochemical; settings: buffer
[3] = Induction of singlet oxygen generation in N,N-dimethylformamide assessed as relative rate of DPBF degradation to MB at 1 uM irradiated with 90 mW/cm2 halogen light; format: functional
Summary of the method: (§1)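 Singlet oxygen generation measured with 1,3-diphenylisobenzofuran (DPBF) as scavenger. The decrease in DPBF absorbance at 411 nm was monitored over time during light irradiation, and the photodegradation rate was calculated.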

[4] = Drug uptake in human HeLa cells xenografted Balb/c nu/nu mouse tumor at 2 mg/kg, iv measured after 3 hrs by fluorescence imaging analysis; format: ADME, organism-based, Neoplasm; settings: in vivo
Summary of the method: (§2)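 Female Balb/c nu/nu mice bore subcutaneous HeLa tumors (5×10^6 cells, right back) and received 2 mg/kg via tail vein. Living mice were imaged under isoflurane at time points (ex 680/em 720 nm, 1 s exposure). At set times mice were euthanized and heart, liver, spleen, lungs, kidneys and tumor imaged ex vivo; ROI quantified, mean ± SD, n = 3.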

HeLa [5] = assay: Induction of apoptosis in human HeLa cells assessed as early apoptotic cells at 200 nM preincubated for 3 hrs followed by 27 J/cm2 light irradiation and measured after 24 hrs by Annexin-V-FITC/propidium iodide staining based flow cytometry (reference value: 0.54%); format: functional
Summary of the method: (§3)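 HeLa cells in six-well plates were exposed to compound for 3 h, irradiated (λ > 590 nm), and incubated 24 h at 37 °C. Cells were then harvested, washed with PBS, and stained with annexin V-FITC/PI for 20 min at room temperature before immediate flow cytometry. Untreated, unirradiated cells served as control.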

HeLa [6] = assay: Induction of reactive oxygen species generation in human HeLa cells at 2.5 uM incubated for 3 hrs prior to H2DCFDA addition for 20 mins followed by 54 J/cm2 light irradiation by microplate reader analysis relative to dark treated cells; format: functional
Summary of the method: (§4)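 HeLa cells were exposed to 0.004, 0.02, 0.10, 0.5 or 2.5 μM for 3 h, washed, and loaded with H2DCFDA 10 μM in PBS for 20 min at 37 °C. After washing, cells in PBS were irradiated with 54 J/cm² (λ > 590 nm) or kept dark. Fluorescence was read by confocal microscopy and by plate reader (ex 485/em 538 nm).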

[7] = Absorption property of the compound in chloroform assessed as absorption coefficient by UV-visible spectrophotometric method; format: physicochemical
Summary of the method: (§5)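 Electronic absorption spectra recorded by UV-visible spectrophotometry at room temperature. Solvents were chloroform, isopropanol, acetonitrile, DMF, and PBS buffer containing 1% Cremophor EL/1,2-propanediol (10:3, v:v). Chloroform data were referenced to the non-halogenated parent dye.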

[8] = Induction of singlet oxygen generation in PBS containing 1% Cremophor EL/1,2-propanediol (10:3, v:v) system assessed as relative rate of DPBF degradation to MB at 1 uM irradiated with 90 mW/cm2 halogen light; format: functional; summary of the method: as §1
[9] = Drug uptake in human HeLa cells xenografted Balb/c nu/nu mouse heart at 2 mg/kg, iv measured after 3 hrs by fluorescence imaging analysis; format: ADME, organism-based; settings: in vivo; summary of the method: as §2
HeLa [10] = assay: Induction of apoptosis in human HeLa cells assessed as viable cells at 200 nM preincubated for 3 hrs followed by 27 J/cm2 light irradiation and measured after 24 hrs by Annexin-V-FITC/propidium iodide staining based flow cytometry (reference value: 90.74%); format: functional; settings: light or radiation study, read-out: Activity; summary of the method: as §3
HeLa [11] = assay: Induction of apoptosis in human HeLa cells assessed as viable cells at 200 nM preincubated for 3 hrs followed by 54 J/cm2 light irradiation and measured after 24 hrs by Annexin-V-FITC/propidium iodide staining based flow cytometry (reference value: 90.74%); format: functional; settings: light or radiation study, read-out: Activity; summary of the method: as §3
[12] = Dark toxicity in human SW480 cells assessed as reduction in cell viability after 3 hrs by MTT assay; format: cell-based
HeLa [13] = assay: Induction of apoptosis in human HeLa cells assessed as late apoptotic cells at 40 nM preincubated for 3 hrs followed by 54 J/cm2 light irradiation and measured after 24 hrs by Annexin-V-FITC/propidium iodide staining based flow cytometry (reference value: 5.92%); format: functional; summary of the method: as §3
[14] = Absorption property of the compound in chloroform assessed as hypsochromic shift by measuring maximum absorption wavelength by UV-visible spectrophotometric method; format: physicochemical; summary of the method: as §5
MCF7 = assay: Phototoxicity against human MCF7 cells assessed as reduction in cell viability preincubated for 3 hrs followed by 54 J/cm2 light irradiation and measured after 24 hrs by MTT assay; format: functional, cell-based; settings: MCF7, light or radiation study
Summary of the method: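 PS formulated in PBS containing Cremophor EL/1,2-propanediol (10:3, v:v) after THF removal, filtered, with concentration confirmed by UV-Vis. Cells were grown in DMEM with 10% FBS and seeded at 3×10^3 per well overnight. They were incubated with PS for 3 h, irradiated at λ > 590 nm, kept 24 h at 37 °C, then given MTT (0.5 mg/mL, 4 h) with DMSO solubilization and A490 read-out.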

[15] = Stability of the compound in acetonitrile assessed as compound degradation under dark condition; format: physicochemical
HeLa [16] = assay: Phototoxicity against human HeLa cells assessed as reduction in cell viability at 125 nM preincubated for 2 hrs followed by 5.4 to 108 J/cm2 light irradiation and measured after 24 hrs by MTT assay; format: functional, cell-based
HeLa [17] = assay: Induction of reactive oxygen species generation in human HeLa cells incubated for 3 hrs prior to H2DCFDA addition for 20 mins followed by 54 J/cm2 light irradiation by confocal scanning microscopic analysis; format: functional, cell-based; summary of the method: as §4
HeLa [18] = assay: Induction of reactive oxygen species generation in human HeLa cells at 0.004 to 2.5 uM incubated for 3 hrs under dark condition by confocal scanning microscopic analysis; format: cell-based; settings: dose 0.004-2.5 µM; summary of the method: as §4
[19] = Toxicity in human HeLa cells xenografted Balb/c nu/nu mouse assessed as body weight loss at 2 mg/kg, iv pretreated for 15 mins followed by 54 J/cm2 light irradiation for 10 mins and measured for 24 days; format: organism-based; settings: in vivo, 0.25 h
Summary of the method: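 Female Balb/c nu/nu mice (18-22 g) carried subcutaneous HeLa cells (about 5×10^6, right back) and were treated on day 7 at a tumor volume of 80-100 mm³. Five mice per group received a tail-vein dose; saline controls were also irradiated. Fifteen minutes later the tumor was irradiated once with a 75 W halogen lamp (590 nm cut-on, 90 mW/cm², 10 min), without anaesthesia. Body weight was recorded every other day.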

Drug uptake [1]: Active
Stabilty [2]: Stable
Drug uptake [4]: Active
Activity [7]: 97000 M⁻¹ cm⁻¹
Drug uptake [9]: Active
Activity [14]: 678 nm
Stabilty [15]: Unstable
SMILES: COc1ccc(C2=[N+]3C(=Nc4c(-c5ccccc5)cc(-c5ccc(OC)cc5)n4[B-]3(F)F)C(c3ccccc3)=C2I)cc1
fold change (FC) [3]: 1.3
Activity (HeLa [5]): 20.46%
fold change (FC) (HeLa [6]): 77
fold change (FC) [8]: 2.4
viability at 0.2 µM (HeLa [10]): 42.9%
viability at 0.2 µM (HeLa [11]): 8.15%
IC50 at 3 h [12]: > 50000 nM
Activity (HeLa [13]): 10.31%
IC50 (MCF7): 100 nM
Activity (HeLa [16]): Active
Activity (HeLa [17]): Dose-dependent effect
Activity (HeLa [18]): Non-Toxic
Activity [19]: Non-Toxic
